# Assay results: ChEMBL document CHEMBL5724801, “EUbOPEN Chemogenomics Library - Multiplex” (2024)
# Values joined by “and” are separate entries in the source; they are usually repeats but may differ in a detail not shown here. Equal entries are not always repeated.
# Test system: Fibroblast
# Experiment: Multiplex assay against human fibroblast
# Type: toxicity, cell-based
# Procedure, shortened: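 On a CQ1 microscope at 37°C and 5% CO2, live cells were imaged after compound addition. They had been stained at seeding with Hoechst33342, BioTracker Green Microtubule Cytoskeleton Dye, MitoTracker Red and Annexin V Alexa Fluor 680. CellPathfinder machine-learning gating assigned cells to Hoechst high-intensity objects or normal cells, normal cells to healthy, pyknosed or fragmented nuclei, and pyknosed cells to mitotic or apoptotic. Tubulin, mitochondrial-mass and membrane-permeability phenotypes are per cents of healthy-nucleus cells.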
# [1] = 12 h, 1 µM, compound concentration 1 uM
# [2] = 12 h, 10 µM, compound concentration 10 uM
# [3] = 24 h, 1 µM, compound concentration 1 uM
# [4] = 24 h, 10 µM, compound concentration 10 uM
# [5] = 48 h, 1 µM, compound concentration 1 uM
# [6] = 48 h, 10 µM, compound concentration 10 uM
structure (smiles),measurement,setting,value
Cc1cccc(F)c1C(=O)Nc1cnc(-c2cc3c(cc2Cl)OC(F)(F)O3)cn1 [ZEGOCRACTIN],Population Apoptotic (%),[1],6.56% and 18.18%
same,Population Fragmented Nuclei (%),[1],12.97% and 3.23%
same,Population Healthy Nuclei (%),[1],61.51% and 79.03%
same,Population Hoechst High Intensity Objects (%),[1],0%
same,Population Membrane Permeable-Phenotype (%),[1],2.04%
same,Population Mitochondria Different-Phenotype (%),[1],8.16%
same,Population Mitotic Cells (%),[1],93.44% and 81.82%
same,Population Normal (%),[1],100%
same,Population Pyknosed Nuclei (%),[1],25.52% and 17.74%
same,Population Tubulin-Different-Phenotype (%),[1],17.01% and 13.61%
same,Total Cell Count,[1],239 and 186
same,Population Apoptotic (%),[2],8.93% and 22.86%
same,Population Fragmented Nuclei (%),[2],13.11% and 8.77%
same,Population Healthy Nuclei (%),[2],56.28% and 70.76%
same,Population Hoechst High Intensity Objects (%),[2],0%
same,Population Membrane Permeable-Phenotype (%),[2],3.88% and 4.96%
same,Population Mitochondria Different-Phenotype (%),[2],17.48% and 19.01%
same,Population Mitotic Cells (%),[2],91.07% and 77.14%
same,Population Normal (%),[2],100%
same,Population Pyknosed Nuclei (%),[2],30.6% and 20.47%
same,Population Tubulin-Different-Phenotype (%),[2],24.27% and 42.15%
same,Total Cell Count,[2],183 and 171
same,Population Apoptotic (%),[3],11.11% and 9.52%
same,Population Fragmented Nuclei (%),[3],9.33% and 2.59%
same,Population Healthy Nuclei (%),[3],73.88% and 86.53%
same,Population Hoechst High Intensity Objects (%),[3],0%
same,Population Membrane Permeable-Phenotype (%),[3],3.54% and 0%
same,Population Mitochondria Different-Phenotype (%),[3],7.07% and 6.59%
same,Population Mitotic Cells (%),[3],88.89% and 90.48%
same,Population Normal (%),[3],100%
same,Population Pyknosed Nuclei (%),[3],16.79% and 10.88%
same,Population Tubulin-Different-Phenotype (%),[3],14.65% and 11.38%
same,Total Cell Count,[3],268 and 193
same,Population Apoptotic (%),[4],7.81% and 17.65%
same,Population Fragmented Nuclei (%),[4],13% and 8.14%
same,Population Healthy Nuclei (%),[4],55% and 72.09%
same,Population Hoechst High Intensity Objects (%),[4],0%
same,Population Membrane Permeable-Phenotype (%),[4],3.64% and 1.61%
same,Population Mitochondria Different-Phenotype (%),[4],14.55% and 32.26%
same,Population Mitotic Cells (%),[4],92.19% and 82.35%
same,Population Normal (%),[4],100%
same,Population Pyknosed Nuclei (%),[4],32% and 19.77%
same,Population Tubulin-Different-Phenotype (%),[4],37.27% and 46.77%
same,Total Cell Count,[4],200 and 172
same,Population Apoptotic (%),[5],15% and 35%
same,Population Fragmented Nuclei (%),[5],9.76% and 3.2%
same,Population Healthy Nuclei (%),[5],83.28% and 87.67%
same,Population Hoechst High Intensity Objects (%),[5],0%
same,Population Membrane Permeable-Phenotype (%),[5],1.26% and 2.6%
same,Population Mitochondria Different-Phenotype (%),[5],9.62% and 2.6%
same,Population Mitotic Cells (%),[5],85% and 65%
same,Population Normal (%),[5],100%
same,Population Pyknosed Nuclei (%),[5],6.97% and 9.13%
same,Population Tubulin-Different-Phenotype (%),[5],8.79% and 19.79%
same,Total Cell Count,[5],287 and 219
same,Population Apoptotic (%),[6],15% and 9.52%
same,Population Fragmented Nuclei (%),[6],10.91% and 9.6%
same,Population Healthy Nuclei (%),[6],70.91% and 78.53%
same,Population Hoechst High Intensity Objects (%),[6],0%
same,Population Membrane Permeable-Phenotype (%),[6],0.64% and 4.32%
same,Population Mitochondria Different-Phenotype (%),[6],20.51% and 13.67%
same,Population Mitotic Cells (%),[6],85% and 90.48%
same,Population Normal (%),[6],100%
same,Population Pyknosed Nuclei (%),[6],18.18% and 11.86%
same,Population Tubulin-Different-Phenotype (%),[6],28.21% and 56.83%
same,Total Cell Count,[6],220 and 177
CCOC(=O)c1cnn(-c2ccc(NC(=O)C(Cl)=C(Cl)Cl)cc2)c1C(F)(F)F,Population Apoptotic (%),[1],8.82% and 15%
same,Population Fragmented Nuclei (%),[1],15.65% and 11.22%
same,Population Healthy Nuclei (%),[1],61.22% and 68.37%
same,Population Hoechst High Intensity Objects (%),[1],0%
same,Population Membrane Permeable-Phenotype (%),[1],5.56% and 0%
same,Population Mitochondria Different-Phenotype (%),[1],6.67% and 10.45%
same,Population Mitotic Cells (%),[1],91.18% and 85%
same,Population Normal (%),[1],100%
same,Population Pyknosed Nuclei (%),[1],23.13% and 20.41%
same,Population Tubulin-Different-Phenotype (%),[1],8.89% and 11.94%
same,Total Cell Count,[1],147 and 196
same,Population Apoptotic (%),[2],23.28% and 49.64%
same,Population Fragmented Nuclei (%),[2],10.69% and 2.33%
same,Population Healthy Nuclei (%),[2],16.35% and 18.02%
same,Population Hoechst High Intensity Objects (%),[2],0%
same,Population Membrane Permeable-Phenotype (%),[2],7.69% and 12.9%
same,Population Mitotic Cells (%),[2],76.72% and 50.36%
same,Population Normal (%),[2],100%
same,Population Pyknosed Nuclei (%),[2],72.96% and 79.65%
same,Population Tubulin-Different-Phenotype (%),[2],42.31% and 54.84%
same,Total Cell Count,[2],159 and 172
same,Population Apoptotic (%),[3],32.35% and 26.32%
same,Population Fragmented Nuclei (%),[3],13.42% and 8.93%
same,Population Healthy Nuclei (%),[3],63.76% and 82.59%
same,Population Hoechst High Intensity Objects (%),[3],0%
same,Population Membrane Permeable-Phenotype (%),[3],1.05% and 1.08%
same,Population Mitochondria Different-Phenotype (%),[3],5.26% and 3.78%
same,Population Mitotic Cells (%),[3],67.65% and 73.68%
same,Population Normal (%),[3],100%
same,Population Pyknosed Nuclei (%),[3],22.82% and 8.48%
same,Population Tubulin-Different-Phenotype (%),[3],12.63% and 12.43%
same,Total Cell Count,[3],149 and 224
same,Population Apoptotic (%),[4],37.76% and 80.65%
same,Population Fragmented Nuclei (%),[4],17.09% and 8.6%
same,Population Healthy Nuclei (%),[4],20.89% and 24.73%
same,Population Hoechst High Intensity Objects (%),[4],0%
same,Population Membrane Permeable-Phenotype (%),[4],15.15% and 43.48%
same,Population Mitochondria Different-Phenotype (%),[4],0% and 19.57%
same,Population Normal (%),[4],100%
same,Population Pyknosed Nuclei (%),[4],62.03% and 66.67%
same,Population Tubulin-Different-Phenotype (%),[4],39.39% and 84.78%
same,Total Cell Count,[4],158 and 186
same,Population Apoptotic (%),[5],35.29% and 26.67%
same,Population Fragmented Nuclei (%),[5],12.65% and 7.11%
same,Population Healthy Nuclei (%),[5],77.11% and 86.22%
same,Population Hoechst High Intensity Objects (%),[5],0%
same,Population Membrane Permeable-Phenotype (%),[5],0.78% and 1.55%
same,Population Mitotic Cells (%),[5],64.71% and 73.33%
same,Population Normal (%),[5],100%
same,Population Pyknosed Nuclei (%),[5],10.24% and 6.67%
same,Population Tubulin-Different-Phenotype (%),[5],4.69% and 11.86%
same,Total Cell Count,[5],166 and 225
same,Population Apoptotic (%),[6],35.48% and 83.87%
same,Population Fragmented Nuclei (%),[6],22.75% and 43.62%
same,Population Healthy Nuclei (%),[6],58.68% and 39.89%
same,Population Hoechst High Intensity Objects (%),[6],0%
same,Population Membrane Permeable-Phenotype (%),[6],14.29% and 37.33%
same,Population Mitochondria Different-Phenotype (%),[6],15.31% and 25.33%
same,Population Normal (%),[6],100%
same,Population Pyknosed Nuclei (%),[6],18.56% and 16.49%
same,Population Tubulin-Different-Phenotype (%),[6],40.82% and 89.33%
same,Total Cell Count,[6],167 and 188
